Data as given in ChEMBL document CHEMBL1152208, “The discovery of biaryl carboxamides as novel small molecule agonists of the motilin receptor” (Bioorg Med Chem Lett, 2008).

Legend:
[1] = target: Motilin receptor (Homo sapiens, UniProt O43193); assay: Agonist activity at human recombinant motilin receptor expressed in HEK293 cells by FLIPR assay; format: functional, cell-based
Method in brief: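 HEK293 cells stably expressing human motilin receptor, seeded on poly-lysine plates 24 h before assay. Loaded with Fluo-4-AM (final) and 1 mM probenecid (final) in HEPES-buffered saline with 0.1% BSA for 1 h at 25 °C, washed, rested 20 min at 25 °C. Fluorescence change followed for 2 min after compound addition. Peak change over baseline was fitted with a 4-parameter logistic to give pEC50. Mean of at least three independent experiments (n = 2 for some).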

[2] = tested on: Liver microsomes; assay: Intrinsic clearance in human liver microsome; format: ADME
[3] = tested on: Liver microsomes; assay: Intrinsic clearance in rat liver microsome; format: ADME
[4] = target: T1, Cytochrome P450 3A4 (Homo sapiens, UniProt P08684); assay: Inhibition of CYP3A4 using diethoxyfluorescein substrate; format: ADME
[5] = target: T1, Cytochrome P450 3A4; assay: Inhibition of CYP3A4 using phenyl-piperazinyl-methyl-benzyl-resofurin substrate; format: ADME
[6] = Aqueous solubility of the compound; format: physicochemical
[7] = tested on: Stomach; assay: Potentiation of electrical field stimulation-induced contraction in New Zealand white rabbit gastric antrum at 10 uM; format: functional; settings: Oryctolagus cuniculus
[8] = tested on: Stomach; assay: Potentiation of electrical field stimulation-induced contraction in New Zealand white rabbit gastric antrum at 3 uM; format: functional; settings: Oryctolagus cuniculus
[9] = tested on: Stomach; assay: Potentiation of electrical field stimulation-induced contraction in New Zealand white rabbit gastric antrum at 1 uM; format: functional; settings: Oryctolagus cuniculus
[10] = tested on: Stomach; assay: Potentiation of electrical field stimulation-induced contraction in New Zealand white rabbit gastric antrum at 0.3 uM; format: functional; settings: Oryctolagus cuniculus

Sequence of Motilin receptor (O43193 whole entry): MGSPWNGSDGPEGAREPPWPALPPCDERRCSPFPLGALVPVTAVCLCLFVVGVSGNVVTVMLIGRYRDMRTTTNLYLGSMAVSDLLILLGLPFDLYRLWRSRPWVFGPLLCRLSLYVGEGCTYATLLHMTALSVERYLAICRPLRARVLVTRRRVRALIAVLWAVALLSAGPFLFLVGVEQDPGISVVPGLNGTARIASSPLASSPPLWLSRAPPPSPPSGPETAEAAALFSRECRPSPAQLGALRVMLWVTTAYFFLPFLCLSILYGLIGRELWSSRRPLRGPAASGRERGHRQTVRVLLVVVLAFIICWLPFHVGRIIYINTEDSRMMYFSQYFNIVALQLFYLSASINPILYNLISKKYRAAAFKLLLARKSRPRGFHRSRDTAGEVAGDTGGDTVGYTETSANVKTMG
T1 sequence (P08684 whole entry): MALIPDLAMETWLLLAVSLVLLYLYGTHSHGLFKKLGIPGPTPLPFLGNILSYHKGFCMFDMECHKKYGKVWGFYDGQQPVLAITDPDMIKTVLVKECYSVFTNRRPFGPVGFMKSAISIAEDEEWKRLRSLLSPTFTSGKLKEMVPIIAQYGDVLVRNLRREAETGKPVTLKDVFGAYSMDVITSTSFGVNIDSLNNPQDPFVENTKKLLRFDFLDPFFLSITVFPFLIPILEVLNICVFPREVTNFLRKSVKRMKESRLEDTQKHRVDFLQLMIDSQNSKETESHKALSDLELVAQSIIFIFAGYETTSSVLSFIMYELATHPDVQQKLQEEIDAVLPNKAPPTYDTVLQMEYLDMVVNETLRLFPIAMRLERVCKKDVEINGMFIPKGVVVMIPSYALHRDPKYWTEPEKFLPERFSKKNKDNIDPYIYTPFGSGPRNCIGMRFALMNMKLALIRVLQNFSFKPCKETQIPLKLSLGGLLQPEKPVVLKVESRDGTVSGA

## C[C@@H]1CN(Cc2ccc(-c3cccnc3C(=O)N3CCC(Nc4ccc(F)c(F)c4)CC3)cc2)C[C@H](C)N1
[1]
  EC50: 0.002 µM
[2]
  CL: 7 mL/min/g
[3]
  CL: 5.9 mL/min/g

## C[C@@H]1CN(Cc2ccc(-c3ccccc3CN(C)C(=O)COc3ccc(F)cc3)cc2)C[C@H](C)N1
[1]
  EC50: 0.0316 µM
[4]
  IC50: 6 µM
[5]
  IC50: 7.3 µM

## C[C@@H]1CN(Cc2ccc(-c3cccnc3C(=O)N3CCC(Nc4ccc(C#N)cc4)CC3)cc2)C[C@H](C)N1
[1]
  EC50: 0.631 µM

## C[C@@H]1CN(Cc2ccc(-c3cccnc3C(=O)N3CCC(Nc4ccc(C(N)=O)cc4)CC3)cc2)C[C@H](C)N1
[1]
  EC50: 2.51 µM

## COc1cccc(CCN(Cc2ccccc2-c2ccc(CN3CCNCC3)cc2)C(=O)COc2ccccc2)c1
[1]
  EC50: 0.251 µM

## C[C@@H]1CN(Cc2ccc(-c3ccccc3C(=O)N3CCC(Nc4ccc(F)cc4)CC3)cc2)C[C@H](C)N1
[1]
  EC50: 0.00251 µM

## C[C@@H]1CN(Cc2ccc(-c3cccnc3C(=O)N3CCC(Nc4ccc(F)cc4)CC3)cc2)C[C@H](C)N1.Cl
[6]
  solubility: ≥ 1000 µg/mL

## COc1cc(-c2cccnc2C(=O)N2CCC(Nc3ccc(F)cc3)CC2)ccc1CN1C[C@@H](C)N[C@@H](C)C1
[1]
  EC50: 0.00501 µM
[2]
  CL: 5.3 mL/min/g
[3]
  CL: 5.9 mL/min/g

## C[C@@H]1CN(Cc2ccc(-c3cccnc3C(=O)N3CCC(Nc4cccc(C#N)c4)CC3)cc2)C[C@H](C)N1
[1]
  EC50: 0.02 µM
[2]
  CL: 3.5 mL/min/g
[3]
  CL: 4.6 mL/min/g

## C[C@@H]1CN(Cc2ccc(-c3ccccc3CN(C)C(=O)CS(=O)(=O)c3ccccc3)cc2)C[C@H](C)N1
[1]
  EC50: 0.01 µM
[4]
  IC50: 3 µM
[5]
  IC50: 8.9 µM
[2]
  CL: 6.8 mL/min/g
[3]
  CL: 4.3 mL/min/g

## C[C@@H]1CN(Cc2cnc(-c3ccccc3C(=O)N3CCC(Nc4ccc(F)cc4)CC3)s2)C[C@H](C)N1
[1]
  EC50: 0.398 µM

## C[C@@H]1CN(Cc2ccc(N3CCCC3C(=O)N3CCC(Nc4cccc(F)c4)CC3)cc2)C[C@H](C)N1 (stereo partly drawn)
[1]
  EC50: 2.51 µM

## C[C@@H]1CN(Cc2ccc(-c3ccccc3CN(C)C(=O)CSc3ccccc3)cc2)C[C@H](C)N1
[1]
  EC50: 0.00316 µM

## C[C@@H]1CN(Cc2ccc(-c3cccnc3C(=O)N3CCC(Nc4ccc(F)cc4)CC3)cc2F)C[C@H](C)N1
[1]
  EC50: 0.00398 µM
[2]
  CL: 5.5 mL/min/g
[3]
  CL: 6.5 mL/min/g

## CC(C)CCC(=O)N(C)Cc1ccccc1-c1ccc(CN2C[C@@H](C)N[C@@H](C)C2)cc1
[1]
  EC50: 0.251 µM

## CC[C@H]1OC(=O)[C@H](C)[C@@H](O[C@H]2C[C@@](C)(OC)[C@@H](O)[C@H](C)O2)[C@H](C)[C@@H](O[C@@H]2O[C@H](C)C[C@H](N(C)C)[C@H]2O)[C@](C)(O)C[C@@H](C)C(=O)[C@H](C)[C@@H](O)[C@]1(C)O [ERYTHROMYCIN]
[7]
  Emax at 10 µM: 368%
[8]
  Emax at 3 µM: 490%
[9]
  Emax at 1 µM: 189%
[10]
  Emax at 0.3 µM: 69%

## C[C@@H]1CN(Cc2ccc(-c3ccccc3C(=O)N3CCC(Nc4ccc(Cl)cc4)CC3)cc2)C[C@H](C)N1
[1]
  EC50: 0.0501 µM
[4]
  IC50: 5.2 µM
[5]
  IC50: 3.5 µM
[2]
  CL: 8 mL/min/g
[3]
  CL: 33 mL/min/g

## C[C@@H]1CN(Cc2ccc(-c3cccnc3C(=O)N3CCC(Nc4ccccc4C#N)CC3)cc2)C[C@H](C)N1
[1]
  EC50: 0.794 µM

## C[C@@H]1CN(Cc2ccc(-c3cccnc3C(=O)N3CCC(Nc4cccc(F)c4)CC3)cc2F)C[C@H](C)N1
[1]
  EC50: 0.01 µM
[2]
  CL: 9.4 mL/min/g
[3]
  CL: 12 mL/min/g

## C[C@@H]1CN(Cc2ccc(-c3ccccc3C(=O)N3CCC(Oc4ccc(F)cc4)CC3)cc2)C[C@H](C)N1
[1]
  EC50: 0.0631 µM
